Source: PubChem
Shown are actives, neighbours in structure and some others; about 9.2% of the full set was active somewhere.
HCT116 PTEN-null = growth suppression of PTEN-null HCT116, primary screen, cell-based, CellTiter-Glo; HCT116 PTEN-null viability, 60 h; stronger effect = lower value; viability, % at 10 µM; 140,000 tested, 1.2% active;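 active = viability at or below a set limit, 4 SD under the median of all tested compounds, cut at about 3.7% in these data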;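 note: PTEN knockout HCT116 line with beta catenin targeted HCT116 as companion control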
Autophagy HCS = autophagy modulators in MEF cells, primary screen, imaging, high-content, MEF GFP-LC3; calls only at 10 µM (by protocol); MEF GFP-LC3 puncta imaging; test concentration mostly 10 µM; 190,000 tested, 0.98% active; AID 463193, 2010;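 active = percentage of spot-positive cells more than 3 SD above its plate mean, without a fluorescence outlier flag or 80% toxicity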;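 note: spot-positive cell cutoff set from DMSO-treated cells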
bCat KO growth = primary screen for growth suppressors in beta-catenin knockout HCT116 cells (colon tumor, human) | viability, % at 10 µM | HCT116 beta-catenin knockout viability, CellTiter-Glo, 60 h; stronger effect = lower value | AID 818, 2007 | 140,000 tested, 1.5% active;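 active = viability at or under a set limit, the compound median less 4 SD, cut at about 6% in these data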;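 note: 0% = Hyamine 1622 control at 20 µM and 100% = untreated cell control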
Dynein cargo inh = inhibitors of GR-EGFP nuclear translocation, primary screen, dynein cargo transport inhibitor project, imaging, high-content, 3617.4 mouse cells. z-score, hits read low. AID 1381, 2008. test concentration mostly 20 µM; stimulated with dexamethasone, 1 µM; stronger effect = lower value. 220,000 tested, 0.47% active;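 active = plate z-score of nuclear minus cytoplasmic receptor signal below a set negative limit, without overly bright fluorescence or cell loss, cut at about -3.5 in these data, passing the limit was not always enough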;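 note: z-score of nuclear minus cytoplasmic ring GR-EGFP intensity difference per well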
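Buffer or medium: tetracycline-free induction medium containing charcoal-stripped FBS / Reagent: dexamethasone agonist, 1.0 µM final, for 30 min / Technique: automated 10x imaging of fixed Hoechst-stained cells / Times: induction 48 h, compound 1 h, agonist 30 min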
Lmaj promast = Leishmania major promastigote growth inhibition, primary screen; Leishmania major promastigotes, resazurin fluorescence viability; inhibition, % at 10 µM; 200,000 tested, 9% active; AID 1063, 2008; in the data active = inhibition above about 50%;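 note: promastigotes grown with compound for 44 hours at 28 °C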
Starred values were filed as active, the others as inactive; i = inactive; nt = not tested or not shown; + = active, no number.

SMILES	HCT116 PTEN-null	Autophagy HCS	bCat KO growth	Dynein cargo inh	Lmaj promast
CCOc1ccc(NC(=O)C2CCCN(C)C2)cc1 (stereo not drawn)	nt	nt	nt	1.1	nt
COc1ccc(NC(=O)c2oc3ccccc3c2NC(=O)c2ccc3c(c2)OCO3)cc1	84	i	83	-1.1	100*
O=C(CSc1nnc(-c2ccncc2)o1)NCc1ccccc1	91	i	84	0.29	50*
COc1cccc(/C=C/C(=O)Nc2cccc(C(C)=O)c2)c1OC	nt	i	nt	-0.7	11
COc1ccc(OC)c(S(=O)(=O)NCc2csc(-c3ccccc3)n2)c1	109	i	110	1.2	78*
Cc1ccc(C(=O)N2CCN=C2SCc2ccc([N+](=O)[O-])cc2)cc1C	nt	i	nt	-0.98	-6
COc1ccc(CCN2C(=O)NC(NC(=O)CC(C)C)(C(F)(F)F)C2=O)cc1OC (stereo not drawn)	84	i	90	0.071	45
CNC(=O)c1cc2ncc(C(F)(F)F)cc2s1	nt	i	nt	0.57	-3
Cc1cccc2cc(CN(Cc3nnnn3C3CCCCC3)C3CCCC3)c3nnnn3c12	58	i	63	-0.62	50*
CCOC(=O)C1(CCCc2ccccc2)CCN(Cc2ccn[nH]2)CC1	nt	i	nt	-0.76	5
S=C(NCC1CCCO1)N1CCN(c2nc(-c3ccccc3)cs2)CC1 (stereo not drawn)	nt	i	nt	-0.7	1
Nc1ccc(C(=O)N/N=C\C=C\c2ccc([N+](=O)[O-])cc2)cc1	nt	+	nt	0.86	11
O=C(NC1(C(=O)NC2CCCCC2)CCCCC1)c1ccc2c(c1)OCO2	81	i	84	0.087	93*
CC(C)(C)Cc1cc(N)on1	99	i	97	-0.87	-7
CCOC(=O)CNC(=O)C1c2ccccc2C(=O)N(c2ccc(OC)cc2)C1c1ccc(OC)cc1 (stereo not drawn)	78	i	82	1.8	1
C/C(CC(=O)Nc1ccc(Cl)c(C(F)(F)F)c1)=N\NC(N)=S	nt	i	nt	-0.89	97*
NCCCCC(NC(=O)C1CCCN1C(=O)C1CSSCC(N)C(=O)NC(Cc2ccc(O)cc2)C(=O)NC(Cc2ccccc2)C(=O)NC(CCC(N)=O)C(=O)NC(CC(N)=O)C(=O)N1)C(=O)NCC(N)=O (stereo not drawn)	91	i	95	-0.77	-4
CC#CCCCC(=O)Nc1ccccc1C(=O)O	89	i	104	0.045	-2
COC(=O)c1ccccc1OCCCCN1CC(C)OC(C)C1 (stereo not drawn)	93	i	92	1.1	88*
CCN(Cc1ccccc1)S(=O)(=O)c1ccc(C(=O)Nc2nnc(-c3ccccc3OC)o2)cc1	18	i	24	-0.74	99*
CCCS(=O)(=O)N1CCN(CC2CC3C=CC2C3)CC1 (stereo not drawn)	84	i	76	-0.35	88*
CC1CCN(C(=O)CN(c2ccc(Cl)c(C(F)(F)F)c2)S(C)(=O)=O)CC1	88	i	87	-0.41	69*
C=CCOC(=O)C1C(=O)CC(C)(O)C(C(=O)OCC=C)C1c1ccc(N(C)C)cc1 (stereo not drawn)	nt	i	nt	-0.71	-3
O=C(c1ccc(CN2CCOCC2)cc1)N1CCN(c2ccccc2)CC1	88	i	86	0.004	0
Cc1ccc(C)c(S(=O)(=O)N2CCN(C(C(=O)Nc3ccc(F)cc3)c3ccccc3)CC2)c1 (stereo not drawn)	68	i	67	0.58	56*
SMILES	HCT116 PTEN-null	Autophagy HCS	bCat KO growth	Dynein cargo inh	Lmaj promast
CCCCOc1ccc(CSC2=NCCN2)cc1[N+](=O)[O-]	69	i	52	-0.47	95*
Cc1ccc2c(c1)nc(-n1nc(C)cc1C)c1nnnn12	nt	i	nt	-0.31	7
CC(C)(C)c1nc(SCC(=O)Nc2nc3c(s2)CCCC3)c2ccccc2n1	45	i	67	-0.42	80*
CN1CCN(c2nc(-c3ccccc3)nc(-c3ccccc3)c2C#N)CC1	nt	i	nt	-0.15	24
CC1=CC(C)(C)Nc2ccc(OS(=O)(=O)c3ccc(C)cc3)cc21	88	i	90	-0.96	94*
O=C1NC(=Nc2ccc(O)cc2)S/C1=C\C=C\c1ccco1	nt	nt	nt	1.1	nt
O=S(=O)(NCC(c1cccnc1)N1CCN(c2ccc(F)cc2)CC1)c1ccccc1 (stereo not drawn)	nt	i	nt	-0.35	92*
COc1ccc(OCC(O)CN2CCN(c3ccccc3)CC2)cc1 (stereo not drawn)	nt	i	nt	2.8	21
COc1ccc(NC(=O)c2cccs2)cc1NC(=O)c1ccco1	88	i	93	1.1	52*
CC1(c2ccc([N+](=O)[O-])c(CS(=O)(=O)c3ccccc3)c2)OCCO1	nt	i	nt	0.48	-4
Cc1ccn2cc(-c3cccc(NC(=O)c4ccccc4)c3)nc2c1	80	i	85	-0.3	72*
CCOC(=O)Cn1nnnc1C(CC)N(Cc1cccs1)Cc1cc2cc(C)ccc2[nH]c1=O (stereo not drawn)	52	i	55	1.5	95*
CC1=C(/C=C/C(C)=N\NC(=O)c2ccncc2)C(C)(C)CCC1	nt	i	nt	-0.047	81*
CCc1ccccc1NC(=S)NC1CC2CCC(C1)N2Cc1ccco1 (stereo not drawn)	84	i	66	-0.9	71*
Cc1nc([N+](=O)[O-])c(Sc2nc3ccc([N+](=O)[O-])cc3[nH]2)n1Cc1ccccc1	5	i	7	-2.2	54*
COC(=O)[C@@H]1CC[C@H](C)[C@@H](c2ccc(C)cc2)N1C(=O)c1ccc(/C=N/O[C@@H](C)c2cn([C@H](CO)Cc3ccccc3)nn2)cc1	8	i	17	-0.075	53*
Cc1ccc(-c2noc(CSc3nnc(-c4ccncc4)n3-c3ccc(C)cc3)n2)cc1	69	i	77	0.093	14
Cc1cccc(NC(c2ccc(O)cc2)c2ccc3ccc(C)nc3c2O)n1 (stereo not drawn)	90	i	88	-0.39	-6
CCOC(=O)c1ccc(NC(=O)CCc2c(C)nc3ncnn3c2C)cc1	105	i	84	-0.55	-3
Fc1ccc(C[n+]2csc3ccccc32)cc1	95	i	98	0.46	4
N/C(=N\OC(=O)CC1CCCCC1)c1cccc([N+](=O)[O-])c1	97	i	100	-0.39	68*
CCN(CC)c1ccc2cc(C(=O)NNC(=O)c3ccc(S(=O)(=O)N4CCCCC4)cc3)c(=O)oc2c1	64	i	54	2.2	92*
CC1(C)COCN1S(=O)(=O)c1ccc(C(=O)Nc2nnc(-c3ccc(Cl)s3)o2)cc1	5	i	11	2.4	99*
Cc1c(C(=O)NCCCN2CCOCC2)sc2nc(-c3ccc(F)cc3)cn12	86	i	89	-0.0097	79*
NNC(=O)c1csc(-c2ccc(C(F)(F)F)cc2Cl)n1	nt	nt	nt	0.56	nt
Cc1ccc(S(=O)(=O)Nc2ccc(-c3csc(-c4ccccc4)n3)cc2)cc1	2.4*	i	2.7*	0.021	4
O=C(NCc1ccccc1F)C1CCCN(C(=O)NC2CCCCC2)C1 (stereo not drawn)	101	i	100	0.26	-1
COc1ccc(CN=C(C)c2c(C(F)(F)F)[nH]n(-c3nc4ccccc4s3)c2=O)cc1	38	+	33	-0.26	4
CCN(Cc1ccccc1)S(=O)(=O)c1cc(C(=O)NC2CCCCCC2)ccc1OC	63	i	60	0.91	95*
